Assay outcomes as filed in PubChem.
Dynein transport – inhibitors of GR-EGFP nuclear translocation, primary screen, dynein cargo transport inhibitor project, imaging, high-content, 3617.4 mouse cells; test concentration mostly 20 µM; stimulated with dexamethasone, 1 µM; stronger effect = lower value; z-score, hits read low; 220,000 compounds, 0.47% hits; AID 1381, 2008;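 active means plate z-score of nuclear minus cytoplasmic receptor signal below a set negative limit, without overly bright fluorescence or cell loss, cut at about -3.5 in these data, passing the limit was not always enough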;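 further: z-score of nuclear minus cytoplasmic ring GR-EGFP intensity difference per well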
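Medium: Induction medium lacking tetracycline, stripped serum | Probe or stimulus: 1.0 µM final dexamethasone stimulus | Schedule: 48 h induction, then 1 h compound, then 30 min agonist, 37 °C | Signal: Automated 10x imaging of fixed Hoechst-stained cells | Evaluation: Per-cell GR-EGFP intensity, nucleus versus surrounding cytoplasmic ring, well-averaged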
HCT116 PTEN-null – growth suppression of PTEN-null HCT116, primary screen, cell-based, CellTiter-Glo; HCT116 PTEN-null viability, 60 h; stronger effect = lower value; viability, % at 10 µM; 140,000 compounds, 1.2% hits; AID 827, 2007;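 active means viability at or below a set limit, 4 SD under the median of all tested compounds, cut at about 3.7% in these data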;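 further: PTEN knockout HCT116 line with beta catenin targeted HCT116 as companion control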
sdo1 growth – growth rescue of sdo1-depleted yeast, primary screen, S. cerevisiae, bone marrow failure model | S. cerevisiae sdo1-depleted JHY4D growth rescue, OD600 30 h; stronger effect = higher value; pdr5 snq2 efflux-pump mutant strain | z-score at 10 µM | 140,000 compounds, 0.21% hits | AID 817, 2007;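 active means z-score above 3 at both the 24 hr and the 30 hr optical density reads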
HCT116 bCat-KO – primary screen for growth suppressors in beta-catenin knockout HCT116 cells (colon tumor, human); HCT116 beta-catenin knockout viability, CellTiter-Glo, 60 h; stronger effect = lower value; viability, % at 10 µM; 140,000 compounds, 1.5% hits; AID 818, 2007;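 active means viability at or under a set limit, the compound median less 4 SD, cut at about 6% in these data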
Autophagy HCS – autophagy modulators in MEF cells, primary screen, imaging, high-content, MEF GFP-LC3 | MEF GFP-LC3 puncta imaging; test concentration mostly 10 µM | calls only at 10 µM (by protocol) | 190,000 compounds, 0.98% hits | AID 463193, 2010;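 active means percentage of spot-positive cells more than 3 SD above its plate mean, without a fluorescence outlier flag or 80% toxicity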
Each line names hits and unclear results; the compound was inactive in the other large screens. Hits are enriched below; roughly 2.2% of the tested compounds scored in any of these assays.

CCOC(=O)N1CCC(=NNc2ccc(S(N)(=O)=O)cc2[N+](=O)[O-])CC1	none (no result: HCT116 PTEN-null, sdo1 growth, HCT116 bCat-KO)
COC(=O)c1cc(=O)n(CCc2ccccc2)c(=Nc2ccc(F)cc2)s1	none (no result: Autophagy HCS)
Nc1c(C(=O)Nc2cccc(Cl)c2Cl)sc2nc(-c3cccnc3)ccc12	HCT116 PTEN-null 1.3, HCT116 bCat-KO 1.5
CC(=O)Nc1c([N+](=O)[O-])cc2[nH]c(=O)[nH]c2c1[N+](=O)[O-]	none (no result: HCT116 PTEN-null, sdo1 growth, HCT116 bCat-KO)
CN(C)c1ccc(/C=C/c2ccc3c4ccccc4ccc3[n+]2-c2ccccc2)cc1	Autophagy HCS active (no result: HCT116 PTEN-null, sdo1 growth, HCT116 bCat-KO)
CCOc1ccc(-n2cc(C(=O)Nc3cccc(OC)c3)c3cc(OC)c(OC)cc3c2=O)cc1	none
CN1CC=C2C(C#N)=C(N)C(C#N)(C#N)[C@H](c3cccs3)[C@H]2C1	Autophagy HCS active
CCOc1ccc(-n2cc(C(=O)Nc3ccc(Cl)cn3)c3cc(OC)c(OC)cc3c2=O)cc1	Autophagy HCS active
CCOC(=O)/C=C/C(=O)OCC(=O)Nc1ccc(OC)c(Cl)c1	none
COc1ccc(Nc2ncccc2C(=O)NCc2ccccc2)cc1	none
N#C/C(C(N)=O)=C1/SC=C(c2ccccc2)N1c1ccccc1	none (no result: HCT116 PTEN-null, sdo1 growth, HCT116 bCat-KO, Autophagy HCS)
COc1ccc(C(=O)c2ccc(N(C)C)cc2)c2ccccc12	Autophagy HCS active
CCN(CC)S(=O)(=O)c1ccc2c(c1)N(CC(=O)Nc1cccnc1Cl)C(=O)CO2	none (no result: HCT116 PTEN-null, sdo1 growth, HCT116 bCat-KO)
O=C(CSc1ncn[nH]1)NC1CC2CCC1C2 (centres undefined)	Autophagy HCS active
C=CCc1cccc(/C=N/NC(=O)CNc2cccc3ccccc23)c1O	HCT116 PTEN-null 1.8, HCT116 bCat-KO 3.2
CCOc1ccc2c(c1)C(c1ccc(C)o1)=NNC(c1ccncc1)=N2	Autophagy HCS active (no result: HCT116 PTEN-null, sdo1 growth, HCT116 bCat-KO)
COc1ccc(-c2cc(C3CC3)nc(SCC(=O)c3cccs3)c2C#N)cc1	Autophagy HCS active
CC(/C=N\Nc1nnc2c(n1)[nH]c1c(C)cccc12)=C\c1ccco1	HCT116 PTEN-null 2.4, HCT116 bCat-KO 2.1
CN1CCN(NC(=O)Nc2cccc(Cl)c2Cl)CC1	Autophagy HCS active (no result: HCT116 PTEN-null, sdo1 growth, HCT116 bCat-KO)
CCOc1ccc(C(C(=O)NC2CCCCC2)N(C(=O)c2ccco2)c2ccc(-n3cnnn3)c(C)c2)cc1 (centres undefined)	none
Cc1sc2cc3c(c(C(=O)c4ccccc4)[n+]2c1C)-c1cccc2cccc-3c12	HCT116 PTEN-null 2.1, HCT116 bCat-KO 2.2
CC(=O)Nc1ccc(S(=O)(=O)NCC(=O)OCC(=O)N2CCCc3ccccc32)cc1	none
COc1ccc(C(C(=O)NC2CCCCC2)N(C(=O)CCl)c2ccc(C)cc2)cc1 (centres undefined)	HCT116 PTEN-null 2.2, HCT116 bCat-KO 5.0
Cc1[nH]c2ccccc2c1C(=O)/C=C\c1ccccc1Cl	none
COc1ccc(NC(=O)CSc2c3c(nc4ccccc24)CCCC3)c(OC)c1	HCT116 bCat-KO 5.9
COc1ccc(N2C3=C(CC4=C2CC(C)(C)CC4=O)C(=O)CC(C)(C)C3)cc1	HCT116 PTEN-null 1.1, HCT116 bCat-KO 1.1
O=C1N/C(=C/c2cccs2)C(=O)N1Cc1ccccc1F	none (no result: HCT116 PTEN-null, sdo1 growth, HCT116 bCat-KO)
CCN(CC)CCNc1nc2c(c(=O)[nH]c(=O)n2C)n1CC(O)COc1ccc(Cl)cc1Cl (centres undefined)	none
O=[N+]([O-])c1ccc(Oc2cccc(F)c2)c2ccncc12	Autophagy HCS active
CCCCOCCCNC(=O)c1c(-c2ccccc2)noc1C	none
CC(=O)OCC1O[C@@H](O[C@@H]2C[C@H]3C(C)(C)[C@H](OC(C)=O)CC[C@]3(C)[C@H]3CC[C@]45C[C@]4(CC[C@H]5[C@@H](C)C[C@@H](O)[C@H](O)C(C)(C)O)[C@@]32C)[C@H](O)[C@@H](O)[C@@H]1O (some centres undefined)	HCT116 PTEN-null 1.0, HCT116 bCat-KO 1.1
O=C(NCc1ccccn1)[C@H]1C[C@@H]1[C@H](NP(=O)(c1ccccc1)c1ccccc1)c1ccccc1	HCT116 PTEN-null 0.6, HCT116 bCat-KO 0.8
Cc1ccc(C(=O)c2ccccc2C(=O)OCC(=O)NC(C)(C)C)cc1	none (no result: HCT116 PTEN-null, sdo1 growth, HCT116 bCat-KO)
Cn1c2ccccc2c2nnc(SCC(=O)NCc3ccoc3)nc21	none (no result: HCT116 PTEN-null, sdo1 growth, HCT116 bCat-KO)
COc1cccc(OC)c1C(=O)NN1CCCCC1	none
CCC1(C)Cc2ccccc2-c2nc3n(c(=O)c21)CCS3 (centres undefined)	none
N#Cc1ccc(-c2csc(NC(=O)c3ccc(S(=O)(=O)N4CCc5ccccc5C4)cc3)n2)cc1	none
CCCCN1C(=O)/C(=C/C=C2/CC(C)(C)CN2C)SC1=S	Autophagy HCS active
COc1ccc(NC(=O)Cn2nnc(-c3ccccc3NC(=O)c3cccs3)n2)cc1	none
O=C(N/N=C/C=C\c1ccc([N+](=O)[O-])cc1)c1cccnc1	none (no result: HCT116 PTEN-null, sdo1 growth, HCT116 bCat-KO, Autophagy HCS)
C=C(C)CN1CCN(S(=O)(=O)c2ccc(C)c(N(C)S(=O)(=O)c3ccc(C)cc3)c2C)CC1	none
CN(C)c1ccc(/C=C/c2cccc[n+]2[O-])cc1	none (no result: HCT116 PTEN-null, sdo1 growth, HCT116 bCat-KO, Autophagy HCS)
O=C(COc1ccccc1)Nc1cccc(-c2nc3cc4ccccc4cc3[nH]2)c1	HCT116 PTEN-null 1.1, HCT116 bCat-KO 1.7
Cc1cccc(NC(=S)NCC(c2cccnc2)N(C)C)c1 (centres undefined)	none
Cc1c(C)[n+](=O)c(-c2ccc(Br)cc2)c(C)n1[O-]	none (no result: HCT116 PTEN-null, sdo1 growth, HCT116 bCat-KO, Autophagy HCS)
C=CCc1cccc(/C=N/NC(=O)CNc2ccccc2)c1O	HCT116 PTEN-null 3.0, HCT116 bCat-KO 3.7
CCC(/C=C1\Sc2ccc(OC)cc2N1CCO)=C\c1sc2ccc(OC)cc2[n+]1CCO	HCT116 PTEN-null 0.9, HCT116 bCat-KO 2.5
Cc1ccc(-c2nnnn2-c2ccc(C)cc2)cc1	none (no result: HCT116 PTEN-null, sdo1 growth, HCT116 bCat-KO)
CCN(C)c1ccc(/C=N\n2nnnc2N)cc1	Autophagy HCS active
Cn1c(-c2c(N)n(CCc3ccccc3)c3nc4ccccc4nc23)nc2ccccc21	Autophagy HCS active
CCN(CC)C(=O)Cc1cn(C)c2ccccc12	none (no result: HCT116 PTEN-null, sdo1 growth, HCT116 bCat-KO)
O=C(COc1ccc(/C=N/NC(=O)C(=O)N2CCCCCC2)cc1)Nc1ccccc1Cl	none
Cc1cccc(N2CCN(Cc3nc(-c4cccc(Oc5ccccc5)c4)oc3C)CC2)n1	Autophagy HCS active (no result: HCT116 PTEN-null, sdo1 growth, HCT116 bCat-KO)
Cc1ccc2nc(/C(C#N)=C/c3cn[nH]c3-c3ccc(F)cc3)[nH]c2c1	HCT116 PTEN-null 1.2, HCT116 bCat-KO 1.5
CCc1cc(C(=O)N2CCCC(CCC(=O)NCc3cccc(OC)c3)C2)no1 (centres undefined)	none (no result: HCT116 PTEN-null, sdo1 growth, HCT116 bCat-KO)
CCc1ccc(-c2cc(C(=O)N3N=C(C(F)F)CC3(O)C(F)F)c3ccccc3n2)cc1 (centres undefined)	HCT116 PTEN-null 3.5
O=C1NCN(c2ccccc2)C12CCN(CCCC(c1ccc(F)cc1)c1ccc(F)cc1)CC2	Autophagy HCS active (no result: HCT116 PTEN-null, sdo1 growth, HCT116 bCat-KO)
